Here are results for ten compounds from ChEMBL document CHEMBL4808225, “Discovery and Characterization of Selective and Ligand-Efficient DYRK Inhibitors” (J Med Chem, 2021).

For orientation: IC50 means the concentration that inhibits the measured activity by half. Low values mean greater potency in that assay, high ones weaker potency in that assay. By Kd is commonly meant the free concentration of one partner at which half of the binding sites on the other are occupied at equilibrium, for simple one-to-one binding.

The target in data set [1] is T1, Dual specificity tyrosine-phosphorylation-regulated kinase 1A (Homo sapiens, UniProt Q13627). Put plainly: Displacement of Kinase tracer 236 from biotinylated DYRK1A (unknown origin) expressed in Escherichia coli BL21 (DE3) incubated for 1.5 hrs by TR-FRET assay.
Data set [2] has as its target T1, Dual specificity tyrosine-phosphorylation-regulated kinase 1A. The data set is described as follows: Binding affinity to biotinylated DYRK1A (unknown origin) expressed in Escherichia coli BL21 (DE3) assessed as dissociation constant measured up to 5 min by SPR method. In general terms: SPR reads the build-up and loss of mass on a sensor chip optically.
A short description of data set [3]: Metabolic stability in human liver microsomes. The settings on record: read-out: Stabilty. It is filed as ADME, Microsome.
A short description of data set [4]: Metabolic stability in rat liver microsomes. The settings on record: read-out: Stabilty. It is filed as ADME, Microsome. Background: Microsomes from liver hold many membrane-bound enzymes, among them those of drug oxidation.
Data set [5] in a line: Thermodynamic solubility of the compound at pH 6.8. The settings on record: buffer, read-out: Therm_solubility. It is filed as physicochemical. A digest of the protocol:
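Thermodynamic solubility measured at pH 6.8 in a single experiment, reported in […].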

Data set [6] has as its target Dual specificity tyrosine-phosphorylation-regulated kinase 1B (Homo sapiens) (UniProt Q9Y463). The data set is described as follows: Inhibition of wild-type human full length DYRK1B (M1 to S629 residues) expressed in bacterial expression system assessed as remaining activity at 1 uM by Kinomescan method relative to control. A digest of the protocol: (§1)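 KINOMEscan competition binding panel run with inhibitor at 1 μM; read-out is remaining kinase activity (percent of control).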

Data set [7] addresses T2, Dual specificity tyrosine-phosphorylation-regulated kinase 2 (Homo sapiens) (UniProt Q92630).
T2 sequence (whole entry): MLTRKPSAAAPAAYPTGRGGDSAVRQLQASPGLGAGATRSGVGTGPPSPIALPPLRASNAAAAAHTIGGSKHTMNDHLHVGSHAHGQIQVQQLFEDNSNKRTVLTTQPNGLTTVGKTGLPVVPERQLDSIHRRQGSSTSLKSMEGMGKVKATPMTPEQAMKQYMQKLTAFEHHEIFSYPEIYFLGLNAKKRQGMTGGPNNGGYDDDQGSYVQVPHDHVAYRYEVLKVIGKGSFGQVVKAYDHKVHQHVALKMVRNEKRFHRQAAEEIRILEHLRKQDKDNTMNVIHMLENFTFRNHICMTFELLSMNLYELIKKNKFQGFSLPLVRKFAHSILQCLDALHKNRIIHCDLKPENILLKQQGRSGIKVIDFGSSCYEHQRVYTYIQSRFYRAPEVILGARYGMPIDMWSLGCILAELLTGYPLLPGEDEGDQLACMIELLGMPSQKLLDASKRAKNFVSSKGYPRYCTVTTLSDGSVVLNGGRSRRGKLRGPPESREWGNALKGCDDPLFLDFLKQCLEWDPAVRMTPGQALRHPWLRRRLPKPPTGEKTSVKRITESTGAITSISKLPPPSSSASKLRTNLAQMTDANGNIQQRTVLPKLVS
Put plainly: Inhibition of wild-type human full length DYRK2 (M1 to S528 residues) expressed in mammalian expression system assessed as remaining activity at 1 uM by Kinomescan method relative to control. A digest of the protocol: as §1

Data set [8] has as its target Dual specificity protein kinase CLK1 (Homo sapiens, UniProt P49759). Put plainly: Inhibition of wild-type human full length CLK1 (M1 to I484 residues) expressed in bacterial expression system assessed as remaining activity at 1 uM by Kinomescan method relative to control. The procedure, abridged:
as §1

Data set [9] addresses Dual specificity protein kinase CLK2 (Homo sapiens) (UniProt P49760). Put plainly: Inhibition of wild-type human partial length CLK2 (D144 to R498 residues) expressed in bacterial expression system assessed as remaining activity at 1 uM by Kinomescan method relative to control. A digest of the protocol: as §1
In data set [10] the target is Dual specificity protein kinase CLK3 (Homo sapiens) (UniProt P49761). The data set is described as follows: Inhibition of wild-type human full length CLK3 (M1 to R490 residues) expressed in bacterial expression system assessed as remaining activity at 1 uM by Kinomescan method relative to control. The procedure, abridged:
as §1

The target of data set [11] is Cyclin-dependent kinase 2 (Homo sapiens) (UniProt P24941). The data set is described as follows: Inhibition of wild-type human full length CDK2 (M1 to L298 residues) expressed in bacterial expression system assessed as remaining activity at 1 uM by Kinomescan method relative to control. The procedure, abridged:
as §1

For data set [12], the target named is Glycogen synthase kinase-3 beta (Homo sapiens) (UniProt P49841). The data set is described as follows: Inhibition of wild-type human full length GSK3B (M1 to T433 residues) expressed in mammalian expression system assessed as remaining activity at 1 uM by Kinomescan method relative to control. The procedure, abridged:
as §1

The target in data set [13] is T1, Dual specificity tyrosine-phosphorylation-regulated kinase 1A. The data set is described as follows: Inhibition of human DYRK1A-mediated tau phosphorylation expressed in HEK293 cells incubated for 2 hrs by ELISA. It is filed as cell-based.

Values after ≈ are worked out from the molar mass of the structure shown.

Sequence of Dual specificity protein kinase CLK3 (Homo sapiens) (P49761 whole entry, looked up, the tested form may be a part): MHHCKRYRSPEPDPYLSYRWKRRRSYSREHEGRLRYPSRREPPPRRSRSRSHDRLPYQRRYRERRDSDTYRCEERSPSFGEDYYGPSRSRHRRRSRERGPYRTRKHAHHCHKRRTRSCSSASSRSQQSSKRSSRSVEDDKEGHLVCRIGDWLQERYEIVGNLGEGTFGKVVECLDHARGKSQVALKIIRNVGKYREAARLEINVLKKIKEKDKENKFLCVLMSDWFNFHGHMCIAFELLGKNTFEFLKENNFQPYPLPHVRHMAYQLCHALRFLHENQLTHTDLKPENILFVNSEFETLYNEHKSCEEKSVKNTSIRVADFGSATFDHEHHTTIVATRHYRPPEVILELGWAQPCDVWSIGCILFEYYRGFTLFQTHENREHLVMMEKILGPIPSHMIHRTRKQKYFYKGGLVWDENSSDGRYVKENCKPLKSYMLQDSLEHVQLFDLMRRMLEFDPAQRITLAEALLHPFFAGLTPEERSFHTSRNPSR
Sequence of Dual specificity protein kinase CLK1 (P49759 whole entry, looked up, the tested form may be a part): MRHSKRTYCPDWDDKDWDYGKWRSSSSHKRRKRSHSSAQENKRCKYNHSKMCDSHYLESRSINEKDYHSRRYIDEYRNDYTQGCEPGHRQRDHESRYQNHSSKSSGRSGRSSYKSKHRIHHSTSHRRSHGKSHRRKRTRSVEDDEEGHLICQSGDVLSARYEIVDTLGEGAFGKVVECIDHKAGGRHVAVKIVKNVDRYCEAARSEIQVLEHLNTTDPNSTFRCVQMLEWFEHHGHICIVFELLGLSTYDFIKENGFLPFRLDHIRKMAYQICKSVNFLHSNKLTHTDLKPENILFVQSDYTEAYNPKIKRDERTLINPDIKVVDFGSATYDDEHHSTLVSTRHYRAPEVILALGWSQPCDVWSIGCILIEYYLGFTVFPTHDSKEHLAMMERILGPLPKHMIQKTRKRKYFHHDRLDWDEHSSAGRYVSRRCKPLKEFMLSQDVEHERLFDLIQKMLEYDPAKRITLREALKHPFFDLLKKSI
Sequence of Dual specificity tyrosine-phosphorylation-regulated kinase 1B (Homo sapiens) (Q9Y463 whole entry, looked up, the tested form may be a part): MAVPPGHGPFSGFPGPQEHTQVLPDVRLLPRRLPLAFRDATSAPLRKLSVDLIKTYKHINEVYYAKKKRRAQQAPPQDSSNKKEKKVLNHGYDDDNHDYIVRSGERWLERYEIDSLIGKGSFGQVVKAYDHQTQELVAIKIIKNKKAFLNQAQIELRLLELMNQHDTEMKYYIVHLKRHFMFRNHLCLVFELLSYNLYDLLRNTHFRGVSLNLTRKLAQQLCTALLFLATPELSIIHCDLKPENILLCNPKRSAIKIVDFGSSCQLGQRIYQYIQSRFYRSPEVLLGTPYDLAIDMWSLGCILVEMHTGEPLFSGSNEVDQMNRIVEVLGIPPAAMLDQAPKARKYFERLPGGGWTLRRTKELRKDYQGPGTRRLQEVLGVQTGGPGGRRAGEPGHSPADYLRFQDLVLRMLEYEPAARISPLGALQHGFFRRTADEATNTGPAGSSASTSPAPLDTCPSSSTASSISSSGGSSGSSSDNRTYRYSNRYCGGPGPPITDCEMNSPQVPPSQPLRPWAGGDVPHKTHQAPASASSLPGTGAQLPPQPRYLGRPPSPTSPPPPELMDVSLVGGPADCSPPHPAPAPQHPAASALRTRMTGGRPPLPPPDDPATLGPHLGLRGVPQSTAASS
Sequence of Dual specificity protein kinase CLK2 (Homo sapiens) (P49760 whole entry, looked up, the tested form may be a part): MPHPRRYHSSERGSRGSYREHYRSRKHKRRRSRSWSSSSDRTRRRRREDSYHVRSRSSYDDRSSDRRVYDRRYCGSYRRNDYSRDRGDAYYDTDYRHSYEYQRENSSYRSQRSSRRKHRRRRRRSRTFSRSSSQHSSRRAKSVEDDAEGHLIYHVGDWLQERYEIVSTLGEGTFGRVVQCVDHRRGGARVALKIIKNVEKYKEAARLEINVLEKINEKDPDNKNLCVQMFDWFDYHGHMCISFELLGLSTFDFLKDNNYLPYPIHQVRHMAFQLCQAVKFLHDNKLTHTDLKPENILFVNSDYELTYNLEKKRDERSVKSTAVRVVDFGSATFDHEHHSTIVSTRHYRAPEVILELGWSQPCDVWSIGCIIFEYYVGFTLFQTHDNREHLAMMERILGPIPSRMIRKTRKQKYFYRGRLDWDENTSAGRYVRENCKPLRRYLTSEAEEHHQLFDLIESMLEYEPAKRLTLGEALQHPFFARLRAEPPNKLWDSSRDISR
Sequence of Glycogen synthase kinase-3 beta (Homo sapiens) (P49841 whole entry, looked up, the tested form may be a part): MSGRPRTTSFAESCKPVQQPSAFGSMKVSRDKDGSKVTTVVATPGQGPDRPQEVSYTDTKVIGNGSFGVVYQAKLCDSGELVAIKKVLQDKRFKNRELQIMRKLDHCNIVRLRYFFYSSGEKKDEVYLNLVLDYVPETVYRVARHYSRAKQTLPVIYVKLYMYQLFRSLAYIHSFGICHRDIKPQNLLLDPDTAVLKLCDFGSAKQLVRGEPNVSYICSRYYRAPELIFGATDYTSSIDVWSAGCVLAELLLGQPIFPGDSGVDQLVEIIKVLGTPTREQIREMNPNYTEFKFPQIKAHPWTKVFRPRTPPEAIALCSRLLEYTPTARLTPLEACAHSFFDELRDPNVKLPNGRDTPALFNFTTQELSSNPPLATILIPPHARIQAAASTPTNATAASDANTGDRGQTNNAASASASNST

In data set [1], `CN(C)c1ncnc(-c2cnn3ncccc23)n1` showed an IC50 of 182 nM. Moreover, the Kd in data set [2] came to 153 nM. Also, the microsomal CLint in [3] was found to be 93.6 µL/min/mg; in [4] it was 105 µL/min/mg. Besides, in data set [5], the solubility thermodynamic was 50 µg/mL (≈ 207 µM).

The compound `c1cnn2ncc(-c3ccnc(N4CCC45COC5)n3)c2c1` gave an IC50 in data set [1] of 79.4 nM. In [2], the Kd was determined as 64 nM. The microsomal CLint in [3] turned out to be 126 µL/min/mg; in [4], 119 µL/min/mg. Moreover, the solubility thermodynamic in data set [5] came out at 60 µg/mL (≈ 204 µM). Besides, the Activity turned out to be 8.3% in data set [6]; 11% in data set [7]; 33% in data set [8]; 13% in data set [9]; 54% in [10]; 100% in [11]. Also, the Activity in data set [12] is 75%.

In the case of `Nc1nccc(-c2cnn3ncccc23)n1`, in data set [1], the IC50 was 525 nM. Moreover, in data set [2], the Kd was 134 nM.

Compound `Cc1cnn2ncc(-c3ccnc(N(C)C)n3)c2c1` gave an IC50 in data set [1] of 115 nM. Also, the microsomal CLint in [3] amounted to 160 µL/min/mg; in [4] it was 164 µL/min/mg. In addition, in data set [5], the solubility thermodynamic was found to be 10 µg/mL (≈ 39.3 µM). For the same compound, the Activity in data set [6] was 1.6%; in data set [7], 25%; in data set [8] it was 15%; in [9], 13%; in [10], 76%; in [11], 89%. Also, the Activity in [12] amounted to 100%.

Turning to `CN(C)c1ncc(Cl)c(-c2cnn3ncccc23)n1`, the IC50 in data set [1] is 331 nM. The Kd in data set [2] is 963 nM.

As for `COc1ccnn2ncc(-c3ccnc(N(C)C)n3)c12`, in [1], the IC50 is 138 nM. The microsomal CLint in [3] was determined as 89 µL/min/mg; in [4], 77 µL/min/mg. In addition, the solubility thermodynamic in data set [5] came out at 70 µg/mL (≈ 259 µM). The Activity amounted to 0.7% in data set [6]; 24% in data set [7]; 7.8% in [8]; 12% in data set [9]; 83% in data set [10]; 100% in data set [11]. Further, the Activity in data set [12] worked out at 100%.

The compound `CN(c1nccc(-c2cnn3ncccc23)n1)C1CC1` showed an IC50 in [1] of 115 nM. In addition, the Kd in data set [2] was 90.4 nM. The figures for the microsomal CLint in data set [3] and in [4] were 71 µL/min/mg and 434 µL/min/mg, respectively. In addition, in data set [5], the solubility thermodynamic is 60 µg/mL (≈ 225 µM). In addition, the Activity in [6] worked out at 43%; in data set [7], 100%; in data set [8], 79%; in data set [9], 95%; in [10] it was 96%; in [11], 100%. Moreover, the Activity in data set [12] was determined as 91%.

In the case of `CN(C)c1ncc(F)c(-c2cnn3ncccc23)n1`, the results for the IC50 in data set [1] and in data set [13] were 57.5 nM and 250 nM, respectively. Moreover, the Kd in [2] amounted to 12 nM. Moreover, the microsomal CLint worked out at 697 µL/min/mg in data set [3] and 983 µL/min/mg in data set [4]. The solubility thermodynamic in data set [5] was determined as 30 µg/mL (≈ 116 µM). For the same compound, the Activity is 71% in data set [6]; 55% in [7]; 53% in data set [8]; 54% in [9]; 84% in [10]; 100% in data set [11]. In addition, the Activity in [12] came to 93%.

In data set [1], `CN(C)c1nccc(-c2cnc3ncccn23)n1` gave an IC50 of 158 nM. Moreover, the microsomal CLint in data set [3] was determined as 154 µL/min/mg; in data set [4], 96 µL/min/mg. Besides, the solubility thermodynamic in [5] amounted to 470 µg/mL (≈ 1960 µM). The Activity worked out at 6.2% in data set [6]; 35% in data set [7]; 20% in data set [8]; 31% in [9]; 56% in data set [10]; 86% in data set [11]. For the same compound, the Activity in data set [12] worked out at 77%.

Take `CNc1nccc(-c2cnn3ncccc23)n1`: the IC50 in data set [1] is 182 nM. Further, the Kd in data set [2] worked out at 55 nM.
